Test results taken from ChEMBL document CHEMBL1125836, “Disubstituted tetrahydrofurans and dioxolanes and PAF antagonists” (J Med Chem, 1991).
Values joined by “and” are separate entries in the source; they are usually repeats but may differ in a detail not shown here. Equal values may be shown once.

Species: Rattus norvegicus
Assay: Activity expressed as the dose required to reduce the lowering of the arterial blood pressure caused by PAF by 50%.
Assay type: functional
Details: Artery, read-out: ID50 (the source's name)
Summary of the method: (§1)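 Male Sprague-Dawley rats (180–220 g) anesthetized with sodium pentobarbital (50 mg/kg ip). Carotid arterial pressure was recorded. Compound was given iv in saline (1 mL/kg) via femoral vein 3 min before PAF (0.5 μg/kg iv); vehicle controls.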

Structure (SMILES)	ED50 [mg/kg]
CCCCCCCCCCCCCCCCCC1OCC(COCCCCCCCC[n+]2ccsc2)O1.Cc1ccc(S(=O)(=O)[O-])cc1 (stereo not given)	> 5
CC1OCC(COC(=O)CCCCC[n+]2ccsc2)O1.Cc1ccc(S(=O)(=O)[O-])cc1 (stereo not given)	> 5
CCCCCCCCCCCCCCC1COC(COC(=O)CCCCC[n+]2ccsc2)C1.Cc1ccc(S(=O)(=O)[O-])cc1 (stereo not given)	> 5

These compounds were tested against Platelet-activating factor receptor (Rattus norvegicus) (UniProt P46002) (assay: Activity expressed as the dose required to reduce the lowering of the arterial blood pressure caused by PAF by 50%). Details: Artery.
Assay type: functional
Summary of the method: as §1

Sequence of Platelet-activating factor receptor (Rattus norvegicus) (P46002 whole entry): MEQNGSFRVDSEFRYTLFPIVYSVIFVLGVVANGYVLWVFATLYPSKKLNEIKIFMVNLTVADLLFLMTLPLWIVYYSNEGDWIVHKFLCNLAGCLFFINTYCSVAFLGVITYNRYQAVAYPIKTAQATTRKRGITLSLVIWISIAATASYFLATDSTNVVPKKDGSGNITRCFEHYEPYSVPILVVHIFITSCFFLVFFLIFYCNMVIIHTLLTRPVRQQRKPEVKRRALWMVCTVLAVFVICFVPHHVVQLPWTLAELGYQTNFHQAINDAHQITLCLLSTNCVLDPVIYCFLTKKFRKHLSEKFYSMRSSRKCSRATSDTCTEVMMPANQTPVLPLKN

Structure (SMILES)	ID50
CCCCCCCCCCCCCCCCCC1OCC(COCCCCCC[n+]2cscc2C)O1 (stereo not given)	3.1 mg/kg
CCCCCCCCCCCCCCCCCCOCC1COC(COC(=O)N(Cc2ccc[n+](CC)c2)C(C)=O)C1 (stereo not given)	> 5 mg/kg
CCCCCCCCCCCCCCCCCC1OCC(COCCCCCC[N+]2(C)CCOCC2)O1 (stereo not given)	> 5 mg/kg
CCCCCCCCCCCCCCCCOCC1CC(COC(=O)N(Cc2cccc[n+]2CC)C(C)=O)CO1 (stereo not given)	0.027 mg/kg and 0.02 mg/kg
CCCCCCCCCCCCOCC1COC(COCCCCCCC[n+]2ccsc2)C1 (stereo not given)	3.7 mg/kg
CCCCCCCCCCCCCCCNC(=O)OCC1CC(COC(=O)N(Cc2cccc[n+]2CC)C(C)=O)CO1 (stereo in doubt; form 2)	0.042 mg/kg
CCCCCCCCCCCCCCCCOCC1COC(COCCCCCC[n+]2ccsc2)C1 (stereo not given)	1.2 mg/kg
CCCCCCCCCCCCCCCCOCC1COC(COC(=O)N(Cc2ccccn2)C(C)=O)C1 (stereo not given)	> 5 mg/kg
CCCCCCCCCCCCCCCCOCC1COC(COC(=O)N(C(C)=O)c2ccc[n+](CC)c2)C1 (stereo not given)	0.13 mg/kg
CCCCCCCCCCCCCCCCCC1OCC(COP(=O)([O-])OCC[n+]2ccccc2)O1 (stereo not given)	> 5 mg/kg
CCCCCCCCCCCCCCCCCC1OCC(COP(=O)([O-])OCC[N+](C)(C)C)O1 (stereo not given)	> 5 mg/kg
CCCCCCCCCCCCCCCCCC1OCC(COCCCC[n+]2ccsc2)O1 (stereo not given)	> 5 mg/kg
CCCCCCCCCCCCCCCCCCOCC1CC(COC(=O)CCCCC[n+]2ccsc2)CO1 (stereo not given)	1.1 mg/kg
CCCCCCCCCCCCCCCCCC1OCC(COC(=O)CCCCC[n+]2ccsc2)O1 (stereo not given)	0.88 mg/kg
CCCCCCCCCCCCCCCCCC1OCC(COCCCCCC[N+](C)(C)C)O1 (stereo not given)	> 5 mg/kg
CCCCCCCCCCCCCCOCC1COC(COCCCCCC[n+]2ccsc2)C1 (stereo not given)	3.1 mg/kg
CCCCCCCCCCCCCCCC1CCC(COCCCCCC[n+]2ccsc2)O1 (stereo not given)	2 mg/kg
CCCCCCCCCCCCCCCCCC1CC(COC(=O)N(Cc2cccc[n+]2CC)C(C)=O)CO1 (stereo not given)	0.052 mg/kg
CCCCCCCCCCCCCCCCCCOCC1COC(COC(=O)N(Cc2cccc[n+]2CC)C(C)=O)O1 (stereo not given)	0.017 mg/kg
CCCCCCCCCCCCCCC1COC(COCCCC[n+]2ccsc2)C1 (stereo not given)	> 5 mg/kg
CCCCCCCCCCCCCCCCCCOCC1COC(COC(=O)CCCCC[n+]2ccsc2)C1 (stereo not given)	2.4 mg/kg
CCCCCCCCCCCCCCCCOCC1COC(COC(=O)N(Cc2cccc[n+]2C)C(C)=O)C1 (stereo not given)	0.24 mg/kg
CCCCCCCCCCCCCCCCOCC1COC(COC(=O)N(C(C)=O)c2cc[n+](CC)cc2)C1 (stereo not given)	> 5 mg/kg
CCCCCCCCCCCCCCCC1CCC(COC(=O)N(Cc2cccc[n+]2CC)C(C)=O)O1 (stereo not given)	0.15 mg/kg

Structure (SMILES)	ID50
CCCCCCCCCCCCCCCCOCC1COC(COC(=O)CCCCC[n+]2ccsc2)C1 (stereo not given)	1.7 mg/kg
CCCCCCCCCCCCCCCCOCC1CC(COCCCCCC[n+]2ccsc2)CO1 (stereo not given)	1.8 mg/kg
CCCCCCCCCCCCCCCCCCOCC1COC(COC(=O)N(Cc2cc[n+](CC)cc2)C(C)=O)C1 (stereo not given)	1.6 mg/kg
CCCCCCCCCCCCCCC1COC(COP(=O)([O-])OCC[N+](C)(C)C)C1 (stereo not given)	> 5 mg/kg
CCCCCCCCCCCCCCCNC(=O)OCC1COC(COC(=O)N(Cc2cccc[n+]2CC)C(C)=O)C1 (stereo not given)	0.067 mg/kg and 0.033 mg/kg
CCCCCCCCCCCCCCCCCCOCC1OCC(COC(=O)N(Cc2cccc[n+]2CC)C(C)=O)O1 (stereo not given)	0.041 mg/kg
CCCCCCCCCCCCCCCCCC1CCC(COC(=O)N(Cc2cccc[n+]2CC)C(C)=O)O1 (stereo not given)	0.15 mg/kg
CCCCCCCCCCCCCCC1COC(COCCCCCCCC[n+]2ccsc2)C1 (stereo not given)	2.3 mg/kg
CCCCCCCCCCCCCCCCCC1OCC(COCCCCCC[n+]2ccccc2)O1 (stereo not given)	> 5 mg/kg
CCCCCCCCCCCCCCC1COC(COCCCCCC[n+]2ccsc2)C1 (stereo in doubt; form 2)	2.9 mg/kg
CCCCCCCCCCCCCCC1COC(COP(=O)([O-])OCC[n+]2ccccc2)C1 (stereo not given)	> 5 mg/kg
CCCCCCCCCCCCCCCCCCNC(=O)OCC(COC(=O)N(Cc1cccc[n+]1CC)C(C)=O)OC (stereo not given)	0.0078 mg/kg and 0.011 mg/kg
CCCCCCCCCCCCCCCCCCOCC1COC(COC(=O)NCc2cc[n+](CC)cc2)C1 (stereo not given)	> 5 mg/kg
CCCCCCCCCCCCCCOCC1COC(COC(=O)N(Cc2cccc[n+]2CC)C(C)=O)O1 (stereo not given)	0.2 mg/kg
CCCCCCCCCCCCCCC1COC(COCCCCCC[n+]2ccsc2)C1 (stereo in doubt; form 1)	2.5 mg/kg
CCCCCCCCCCCCCCCCOCC1COC(COC(=O)N(Cc2cccc[n+]2CC)C(=O)OCC)C1 (stereo not given)	0.035 mg/kg
CCCCCCCCCCCCCCCCCC1OCC(COC(=O)N(Cc2cccc[n+]2CC)C(C)=O)O1 (stereo not given)	0.24 mg/kg
CCCCCCCCCCCCCCOCC1COC(COC(=O)N(Cc2cccc[n+]2CC)C(C)=O)C1 (stereo not given)	0.087 mg/kg
CCCCCCCCCCCCCCCCOCC1OCC(COC(=O)N(Cc2cccc[n+]2CC)C(C)=O)O1 (stereo not given)	0.024 mg/kg
CCCCCCCCCCCCCCCC1CCC(COC(=O)CCCCC[n+]2ccsc2)O1 (stereo not given)	1.2 mg/kg
CCCCCCCCCCCCCCCCCC1COC(COC(=O)N(Cc2cccc[n+]2CC)C(C)=O)O1 (stereo not given)	0.074 mg/kg
CCCCCCCCCCCCCCCCOCC1COC(COC(=O)NCCc2cccc[n+]2CC)C1 (stereo not given)	> 5 mg/kg
CCCCCCCCCCCCCCCCCCCC1OCC(COC(=O)CCCCC[n+]2ccsc2)O1 (stereo not given)	5.1 mg/kg
CCCCCCCCCCCCCCCCOCC1OCC(COCCCCCC[n+]2ccsc2)O1 (stereo not given)	1.8 mg/kg

Structure (SMILES)	ID50
CCCCCCCCCCCCCCCCC1COC(COCCCCCCC[n+]2ccsc2)C1 (stereo not given)	2 mg/kg
CCCCCCCCCCCCCCCCCC1OCC(COCCCCCC[n+]2cccc3ccccc32)O1 (stereo not given)	3.8 mg/kg
CCCCCCCCCCCCCCCCCCOCC1COC(COC(=O)N(Cc2cccc[n+]2CC)C(C)=O)C1 (stereo not given)	0.035 mg/kg
CCCCCCCCCCCCCCCCCCOCC1CC(COCCCCC[n+]2ccsc2)CO1 (stereo not given)	2.5 mg/kg
CCCCCCCCCCCCCCCCOCC1OCC(COC(=O)CCCCC[n+]2ccsc2)O1 (stereo not given)	1.1 mg/kg
CCCCCCCCCCCCCCCCCCC1COC(COC(=O)N(Cc2cccc[n+]2CC)C(C)=O)C1 (stereo not given)	0.23 mg/kg
CCCCCCCCCCCCCC1OCC(COC(=O)CCCCC[n+]2ccsc2)O1 (stereo not given)	> 5 mg/kg
CCCCCCCCCCCCCCCCOCC1COC(COC(=O)N(Cc2cccc[n+]2CC)C(C)=O)O1 (stereo not given)	0.057 mg/kg and 0.029 mg/kg
CCCCCCCCCCCCCCCCOCC1COC(COC(=O)N(CCc2cccc[n+]2CC)C(C)=O)C1 (stereo not given)	> 5 mg/kg
CCCCCCCCCCCCCCCCCCOCC1CC(COCCCCCCC[n+]2ccsc2)CO1 (stereo not given)	2.1 mg/kg
CCCCCCCCCCCCCCCCOCC1CCC(COC(=O)N(Cc2cccc[n+]2CC)C(C)=O)O1 (stereo not given)	0.036 mg/kg
CCCCCCCCCCCCCCC1COC(COCCCCCC[N+](C)(C)C)C1 (stereo not given)	> 5 mg/kg
CCCCCCCCCCCCCCC1COC(COC(=O)N(Cc2cccc[n+]2CC)C(C)=O)C1 (stereo not given)	0.24 mg/kg
CCCCCCCCCCCCCCCCCCOCC1COC(COC(=O)Nc2cc[n+](CC)cc2)C1 (stereo not given)	> 5 mg/kg
CCCCCCCCCCCCCCCCOCC1OCC(COCCCC[n+]2ccsc2)O1 (stereo not given)	2.7 mg/kg
CCCCCCCCCCCCCCC1COC(COCCCCCCC[n+]2ccsc2)C1 (stereo not given)	1.5 mg/kg
CCCCCCCCCCCCCCCC1OCC(COC(=O)CCCCC[n+]2ccsc2)O1 (stereo not given)	0.86 mg/kg
CCCCCCCCCCCCCCC1COC(COCCCCCC[n+]2cccc3ccccc32)C1 (stereo not given)	3 mg/kg
CCCCCCCCCCCCCCCNC(=O)OCC1CC(COC(=O)N(Cc2cccc[n+]2CC)C(C)=O)CO1 (stereo not given)	0.049 mg/kg
CCCCCCCCCCCCCCCCOCC1COC(COC(=O)N(Cc2cccc[n+]2CC)C(C)=O)C1 (stereo not given)	0.044 mg/kg and 0.035 mg/kg
CCCCCCCCCCCCCCOCC1COC(COCCCCCCC[n+]2ccsc2)C1 (stereo not given)	1.4 mg/kg
CCCCCCCCCCCCCCCNC(=O)OCC1CC(COC(=O)N(Cc2cccc[n+]2CC)C(C)=O)CO1 (stereo in doubt; form 1)	0.057 mg/kg
CCCCCCCCCCCCCCCCCC1OCC(COCCCCCC[n+]2ccsc2)O1 (stereo not given)	1.3 mg/kg
CCCCCCCCCCCCCCCCOCC1COC(COC(=O)NCc2cccc[n+]2CC)C1 (stereo not given)	> 5 mg/kg
